Experimental findings from ChEMBL document CHEMBL1124425, “Alkylating partial muscarinic agonists related to oxotremorine. N-[4-[(2-haloethyl)methylamino]-2-butynyl]-5-methyl-2-pyrrolidones” (J Med Chem, 1989) are described below.

SMILES strings stand for the structures.

Data set [1] can be described thus: Binding affinity of compound towards muscarinic receptor using radioligand [3H]NMS in the rat cerebral cortex. It is filed as tissue-based. The gist of the method:
(§1)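 Male Sprague-Dawley rat cerebral cortex homogenised in 50 mM phosphate buffer pH 7.4 and centrifuged at 30000g. Competition against 0.3 nM (-)-[3H]NMS with the aziridinium ions, 1 h at 0 °C, triplicates, five experiments. Nonspecific binding taken with 10 µM atropine. Two-site fit by unweighted nonlinear regression gave KH and KL, which were corrected for [3H]NMS occupancy.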

Data set [2] in a line: First order rate constant of compound was determined in 50 mM phosphate buffer (pH 7.4) at 37 degree celsius. It is filed as ADME. The gist of the method:
(§2)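 Solvolysis in 50 mM phosphate buffer pH 7.4 at 37 °C. Halide release by argentometric titration. Aziridinium ion quantified by thiosulfate reaction and iodine back-titration. k1 and k2 obtained by unweighted Gauss-Newton nonlinear fit, with half-lives following from them.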

The nature of data set [3]: Rate constant for decay of compound was determined in 50 mM phosphate buffer (pH 7.4) at 37 degree celsius. The format is ADME. The method, boiled down: as §2
The species named for data set [4] is Rattus norvegicus. The data set is described as follows: Rate constants of compound was determined at muscarinic receptor in the rat cerebral cortex. It is filed as ADME. The method, boiled down: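 Rat cortex homogenate (25 mg wet tissue/mL, 50 mM phosphate pH 7.4), preincubated 10 min at 37 °C. Precyclized haloethylamines then added at 0.1 mM to 1 nM final for 30 min. Reaction stopped with thiosulfate (1.0 mM) and atropine (0.1 mM), and tissue washed four times. Residual binding of 0.4 nM [3H]QNB measured over 1 h at 37 °C. Rate equation fitted by unweighted nonlinear regression, using initial aziridinium concentration.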

A short description of data set [5]: Dissociation constant of compound was determined at muscarinic receptor in the rat cerebral cortex. The format is tissue-based. The gist of the method:
as §1

The nature of data set [6]: First order rate constant of compound was determined in 50 mM phosphate buffer (pH 7.4) at 24 degree celsius. It is filed as ADME. The gist of the method:
(§3)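 Solvolysis in 50 mM phosphate buffer pH 7.4 at 24 °C. Halide release measured by argentometric titration. Aziridinium ion was reacted with thiosulfate, and the excess was back-titrated with iodine. k1 (cyclisation) and k2 (aziridinium decay) came from an unweighted Gauss-Newton fit of kinetic models.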

A short description of data set [7]: Rate constant for decay of compound was determined in 50 mM phosphate buffer (pH 7.4) at 24 degree celsius. The format is ADME. The gist of the method: as §3
Data set [8] can be described thus: Acute toxicity of compound when injected intravenously in mice. The format is organism-based. The conditions noted are these: mouse, in vivo, iv.
Data set [9] in a line: Percentage affinity of compound towards muscarinic receptor sites in the rat cerebral cortex. The format is tissue-based. The method, boiled down:
as §1

Data set [10] can be described thus: Equilibrium binding parameters of compound was determined at muscarinic receptor in the rat cerebral cortex. The format is tissue-based. The method, boiled down: as §1
The nature of data set [11]: Ratio of binding constants KL to KH was determined. The method, boiled down:
as §1

A short description of data set [12]: Half life of compound was determined in 50 mM phosphate buffer (pH 7.4) at 37 degree celsius. It is filed as ADME. The method, boiled down:
as §2

For the compound `CC1CCC(=O)N1CC#CC[N+]1(C)CC1` (configuration not stated), the Ki (usually the equilibrium dissociation constant of an inhibitor or competing ligand from its target) in data set [1] turned out to be 53 nM.

Regarding `CN(CC#CCN1CCCC1=O)CCCl`, the K1 in data set [2] came to 0.019 min⁻¹. This compound also registered a K2 in data set [3] of 0.033 min⁻¹. The K3 in data set [4] is 0.064 min⁻¹. For the same compound, in data set [5], the KA worked out at 0.79 µM.

Turning to `C[N+]1(CC#CCN2CCCC2=O)CC1`, the Ki in data set [1] stood at 330 nM. In other words, the sub-micromolar range.

In the case of `CC1CCC(=O)N1CC#CCN(C)CCBr` (configuration not stated), the K1 in data set [6] turned out to be 0.18 min⁻¹; in data set [2], 0.89 min⁻¹. In addition, the K2 is 0.06 min⁻¹ in data set [3] and 0.0096 min⁻¹ in data set [7]. This compound returned a K3 in data set [4] of 0.096 min⁻¹. Moreover, the LD50 (commonly the dose expected to kill half of the subjects tested) in data set [8] was 81 µmol/kg. The KA in [5] was determined as 0.035 µM. The compound also had an Affinity in [9] of 14.2%. In data set [10], this compound returned a KH of 0.001 µM. This compound showed a KL in data set [10] of 0.071 µM. The Ratio in data set [11] came to 71.

The compound `CN(CC#CCN1CCCC1=O)CCBr` displayed a K1 in data set [2] of 0.85 min⁻¹. Further, the K2 in data set [3] was 0.04 min⁻¹. In data set [4], this compound came in with a K3 of 0.062 min⁻¹. In data set [5], this compound came in with a KA of 0.35 µM. Besides, the Affinity in data set [9] was found to be 16.5%. In data set [10], this compound yielded a KH of 0.001 µM and a KL of 0.47 µM. For the same compound, the Ratio in [11] stood at 466.

In the case of `CC1CCC(=O)N1CC#CCN(C)CCCl` (configuration not stated), in [2], the K1 was 0.025 min⁻¹. For the same compound, the K2 in [3] was found to be 0.045 min⁻¹. The compound also showed a K3 in data set [4] of 0.091 min⁻¹. The compound also returned a T1/2 in data set [12] (buffer) of 15.3 min. In addition, in data set [12] (phosphate buffer), the half-life (as a rule, the time needed for the level to fall by half in the phase considered) worked out at 27.7 min. The compound further yielded an LD50 in [8] of 396 µmol/kg. The same compound returned a KA in [5] of 0.058 µM.
